Experiment [1] concerns MCF7. As to the kind of experiment: Cytotoxicity against human MCF7 cells after 72 hrs by sulforhodamine B assay. The class given is functional, cell-based. Particulars: MCF7, 72 h. The method in brief:
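Cells in log phase were plated at 1000-2000 cells/well. After 24 h they were exposed to a range of concentrations for 72 h, then fixed with 10% TCA for 1 h at 4 °C. IC50 came from a Boltzmann sigmoidal nonlinear fit, as the mean of three separate experiments.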
(In general: The SRB assay estimates cell density from bound dye.)

Experiment [2] deals with A549. As to the kind of experiment: Cytotoxicity against human A549 cells after 72 hrs by sulforhodamine B assay. Format: functional, cell-based. The conditions noted are these: A549, 72 h. The method in brief:
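Cells in log phase were plated at 1000-2000 cells/well. After 24 h they were exposed to a range of concentrations for 72 h, then fixed with 10% TCA for 1 h at 4 °C. Staining used 0.4% SRB in 1% acetic acid for 10 min at room temperature, with the dye solubilized in Tris-HCl and OD read at 564 nm. IC50 came from a Boltzmann sigmoidal nonlinear fit, as the mean of three separate experiments.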

The target of experiment [3] is Carbonic anhydrase 1 (Homo sapiens, UniProt P00915). The experiment is described as follows: Inhibition of human cytosolic form of carbonic anhydrase-1 assessed as CO2 hydration activity incubated for 15 mins prior to testing by stopped flow method.
Chain of Carbonic anhydrase 1 (P00915 whole entry): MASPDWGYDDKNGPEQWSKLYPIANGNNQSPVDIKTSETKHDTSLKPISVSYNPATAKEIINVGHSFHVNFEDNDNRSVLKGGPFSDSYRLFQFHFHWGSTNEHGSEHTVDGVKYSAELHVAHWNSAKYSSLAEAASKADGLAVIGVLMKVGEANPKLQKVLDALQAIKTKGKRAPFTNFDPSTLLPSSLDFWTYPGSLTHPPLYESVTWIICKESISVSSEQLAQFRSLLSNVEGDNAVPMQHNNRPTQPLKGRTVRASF
For experiment [4], the target named is Carbonic anhydrase 2 (Homo sapiens, UniProt P00918). As to the kind of experiment: Inhibition of human cytosolic form of carbonic anhydrase-2 assessed as CO2 hydration activity incubated for 15 mins prior to testing by stopped flow method.
Experiment [5] addresses Carbonic anhydrase 9 (Homo sapiens, UniProt Q16790). As to the kind of experiment: Inhibition of human membrane associated form of carbonic anhydrase-9 assessed as CO2 hydration activity incubated for 15 mins prior to testing by stopped flow method.
The subject of experiment [6] is MCF7. As to the kind of experiment: Induction of apoptosis in human MCF7 cells assessed as early apoptotic cells at 0.72 uM after 24 hrs by annexin V-FITC/propidium iodide staining-based flow cytometric analysis relative to control. Format: functional. The method in brief:
(§1)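 Cells were seeded at 1 x 10^5 cells/ml and held 24 h at 37 °C in 5% CO2, then treated for a further 24 h. They were harvested with 0.25% trypsin, washed twice in Ca2+/Mg2+-free PBS and adjusted to 1 x 10^6 cells/ml. Staining with annexin V-FITC/PI ran 30 min in the dark at room temperature, in binding buffer, with flow cytometry within 1 h. Untreated cells served as control.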

Experiment [7] concerns MCF7. As to the kind of experiment: Induction of apoptosis in human MCF7 cells assessed as late apoptotic cells at 0.72 uM after 24 hrs by annexin V-FITC/propidium iodide staining-based flow cytometric analysis (reference value: 0.01%). Format: functional. The procedure, abridged:
as §1
(A flow cytometer gives signals particle by particle.)

Experiment [8] has as its system MCF7. As to the kind of experiment: Induction of apoptosis in human MCF7 cells assessed as necrotic cells at 0.72 uM after 24 hrs by annexin V-FITC/propidium iodide staining-based flow cytometric analysis (reference value: 1.58%). Format: functional. The procedure, abridged: as §1
Experiment [9] deals with MCF7. As to the kind of experiment: Induction of apoptosis in human MCF7 cells assessed as viable cells at 0.72 uM after 24 hrs by annexin V-FITC/propidium iodide staining-based flow cytometric analysis (reference value: 98.41%). Particulars: MCF7, 24 h, read-out: Activity. Format: functional. The method in brief:
as §1

Experiment [10] has as its system A549. As to the kind of experiment: Induction of apoptosis in human A549 cells assessed as early apoptotic cells at 0.5 uM after 24 hrs by annexin V-FITC/propidium iodide staining-based flow cytometric analysis (reference value: 1.9%). Format: functional. The method in brief: as §1
The subject of experiment [11] is A549. As to the kind of experiment: Induction of apoptosis in human A549 cells assessed as late apoptotic cells at 0.5 uM after 24 hrs by annexin V-FITC/propidium iodide staining-based flow cytometric analysis relative to control. The class given is functional. The method in brief:
as §1

For experiment [12], the system named is A549. The experiment is described as follows: Induction of apoptosis in human A549 cells assessed as necrotic cells at 0.5 uM after 24 hrs by annexin V-FITC/propidium iodide staining-based flow cytometric analysis (reference value: 2.04%). The class given is functional. The procedure, abridged:
as §1

For experiment [13], the system named is A549. As to the kind of experiment: Induction of apoptosis in human A549 cells assessed as viable cells at 0.5 uM after 24 hrs by annexin V-FITC/propidium iodide staining-based flow cytometric analysis (reference value: 96.06%). The class given is functional. The conditions noted are these: A549, 24 h, read-out: Activity. The method in brief: as §1
Experiment [14] deals with Carbonic anhydrase 12 (Homo sapiens, UniProt O43570). The experiment is described as follows: Inhibition of human membrane associated form of carbonic anhydrase-12 assessed as CO2 hydration activity incubated for 15 mins prior to testing by stopped flow method.
Chain of Carbonic anhydrase 12 (O43570 whole entry): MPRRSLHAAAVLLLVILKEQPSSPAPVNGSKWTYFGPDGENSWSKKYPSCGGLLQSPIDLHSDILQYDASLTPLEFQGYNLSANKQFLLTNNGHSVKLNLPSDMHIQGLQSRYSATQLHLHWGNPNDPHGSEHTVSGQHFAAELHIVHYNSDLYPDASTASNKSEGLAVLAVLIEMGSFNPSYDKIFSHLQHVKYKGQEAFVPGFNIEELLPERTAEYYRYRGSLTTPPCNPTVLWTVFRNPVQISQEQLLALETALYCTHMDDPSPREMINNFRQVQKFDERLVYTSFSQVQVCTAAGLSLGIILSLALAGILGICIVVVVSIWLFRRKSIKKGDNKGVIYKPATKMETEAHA

Experimental findings from ChEMBL document CHEMBL3414524, “Synthesis, carbonic anhydrase inhibition and cytotoxic activity of novel chromone-based sulfonamide derivatives” (Eur J Med Chem, 2015) are described below.

For the compound `CCOC1Oc2ccccc2C(=O)/C1=C/Nc1ccc(S(=O)(=O)Nc2nccs2)cc1` (centres undefined), the IC50 in experiment [1] is 48.6 µM; in experiment [2], over 100 µM. Further, the results for the Ki in experiment [3], in experiment [4] and in [5] were over 10 µM, over 10 µM and 0.0199 µM, respectively.

As for `O=C1/C(=C/c2coc3ccccc3c2=O)N=C(c2ccc(Cl)cc2)N1c1ccc(S(=O)(=O)Nc2nccs2)cc1`, the 50% inhibitory concentration (IC50) in experiment [1] and in [2] was over 100 µM each time.

Consider `Cc1cc(NS(=O)(=O)c2ccc(N3C(=O)/C(=C/c4coc5ccccc5c4=O)N=C3c3ccccc3)cc2)no1`, for which the concentration for half-maximal inhibition (IC50) in experiment [1] was 30 µM; in [2], over 100 µM. Also, the results for the Ki in [3] and in experiment [5] were over 10 µM and 0.0252 µM, respectively.

For `NS(=O)(=O)c1ccc(NCc2coc3ccccc3c2=O)cc1`, the concentration for half-maximal inhibition (IC50) in [1] came to 0.72 µM; in [2] it was 0.5 µM. Also, in experiment [5], the Ki is 0.0298 µM. For the same compound, the Activity in experiment [6] is reported as 94.12%; in experiment [7], 0.72%; in experiment [8], 0%; in [10], 74.77%; in [11], 1.64%; in experiment [12], 0.06%. Besides, the viability at 0.72 µM in experiment [9] amounted to 5.16%. In addition, the viability at 0.5 µM in experiment [13] came out at 23.5%.

Regarding `O=C1/C(=C/c2coc3ccccc3c2=O)N=C(c2ccccc2)N1c1ccc(S(=O)(=O)Nc2ncccn2)cc1`, the half-maximal inhibitory concentration (IC50) in [1] was over 100 µM; in experiment [2] it was 40.5 µM.

For `CCOC1Oc2ccccc2C(=O)/C1=C/Nc1ccc(S(=O)(=O)Nc2ncccn2)cc1` (centres undefined), the half-maximal inhibitory concentration (IC50) in [1] was 30.1 µM; in experiment [2], over 100 µM.

With `O=c1c(CNc2ccc(S(=O)(=O)Nc3ccccn3)cc2)coc2ccccc12`, the IC50 in [1] and in experiment [2] was over 100 µM each time.

Take `O=C1N=C(Nc2ccc(S(=O)(=O)Nc3ccccn3)cc2)S/C1=C/c1coc2ccccc2c1=O`: the IC50 is 47.1 µM in experiment [1] and over 100 µM in experiment [2]. The Ki in [3] was over 10 µM; in [5], 0.0256 µM.

Take `CCOC1Oc2ccccc2C(=O)/C1=C/Nc1ccc(S(N)(=O)=O)cc1` (centres undefined): the IC50 in experiment [1] is 22.2 µM; in experiment [2], 33.4 µM.

For the compound `CCOC1Oc2ccccc2C(=O)/C1=C/Nc1ccc(S(=O)(=O)Nc2ccccn2)cc1` (centres undefined), the IC50 in [1] turned out to be 28.8 µM; in [2] it was 39.1 µM. For the same compound, the inhibition constant (Ki) in [3] was over 10 µM; in experiment [4] it was over 10 µM; in experiment [5] it was 0.0209 µM; in [14] it was 0.062 µM.

For the compound `CCOC1Oc2ccccc2C(=O)/C1=C/Nc1ccc(S(=O)(=O)Nc2cc(C)on2)cc1` (centres undefined), the IC50 in experiment [1] is 25.8 µM; in [2], 57.2 µM. Besides, the inhibitory constant (Ki) in experiment [3] was over 10 µM; in experiment [4], over 10 µM; in experiment [5], 0.0238 µM.

For the compound `O=C1N=C(Nc2ccc(S(=O)(=O)Nc3ncccn3)cc2)S/C1=C/c1coc2ccccc2c1=O`, the half-inhibitory concentration (IC50) in experiment [1] was 82.6 µM; in experiment [2], over 100 µM. The values for the Ki in experiment [3], in [4] and in [5] were over 10 µM, over 10 µM and 0.0247 µM, respectively.

`Cc1cc(NS(=O)(=O)c2ccc(NCc3coc4ccccc4c3=O)cc2)no1`: the results for the IC50 in [1] and in experiment [2] were 34.5 µM and 59.7 µM, respectively. Besides, the Ki was over 10 µM in [3], over 10 µM in experiment [4] and 0.0321 µM in [5].

`COc1cccc2c1C(=O)c1c(O)c3c(c(O)c1C2=O)C[C@@](O)(C(=O)CO)C[C@@H]3O[C@H]1C[C@H](N)[C@H](O)[C@H](C)O1` [DOXORUBICIN]: the half-inhibitory concentration (IC50) in experiment [2] amounted to 26.8 µM.

As to `Cc1cc(C)nc(NS(=O)(=O)c2ccc(NC3=NC(=O)/C(=C\c4coc5ccccc5c4=O)S3)cc2)n1`, the IC50 in [1] and in experiment [2] was over 100 µM each time.

For the compound `Cc1cc(C)nc(NS(=O)(=O)c2ccc(N3C(=O)/C(=C/c4coc5ccccc5c4=O)N=C3c3ccccc3)cc2)n1`, the half-maximal inhibitory concentration (IC50) in [1] came to 99.7 µM; in experiment [2] it was 63.2 µM.

In the case of `Cc1cc(C)nc(NS(=O)(=O)c2ccc(N3C(=O)/C(=C/c4coc5ccccc5c4=O)N=C3c3ccc(Cl)cc3)cc2)n1`, the half-maximal inhibitory concentration (IC50) in experiment [1] came out at 93.9 µM; in experiment [2], 52.6 µM.

As for `O=C1N=C(Nc2ccc(S(=O)(=O)Nc3nccs3)cc2)S/C1=C/c1coc2ccccc2c1=O`, the 50% inhibitory concentration (IC50) in [1] and in experiment [2] was over 100 µM throughout.

With `O=c1c(CNc2ccc(S(=O)(=O)Nc3ncccn3)cc2)coc2ccccc12`, the results for the concentration for half-maximal inhibition (IC50) in experiment [1] and in experiment [2] were over 100 µM and 85.2 µM, respectively.

As to `NS(=O)(=O)c1ccc(NC2=NC(=O)/C(=C\c3coc4ccccc4c3=O)S2)cc1`, the IC50 amounted to 8.91 µM in experiment [1] and 2.23 µM in experiment [2]. Further, the Ki stood at 0.399 µM in experiment [3] and 0.0143 µM in experiment [5].

Consider `Cc1cc(NS(=O)(=O)c2ccc(NC3=NC(=O)/C(=C\c4coc5ccccc5c4=O)S3)cc2)no1`, for which the IC50 in experiment [1] and in [2] was over 100 µM in each case.

With `O=C1/C(=C/c2coc3ccccc3c2=O)N=C(c2ccc(Cl)cc2)N1c1ccc(S(=O)(=O)Nc2ncccn2)cc1`, the IC50 in [1] was over 100 µM; in experiment [2] it was 59 µM.

In the case of `O=C1/C(=C/c2coc3ccccc3c2=O)N=C(c2ccccc2)N1c1ccc(S(=O)(=O)Nc2ccccn2)cc1`, the IC50 in [1] and in experiment [2] was over 100 µM each time.

With `NS(=O)(=O)c1ccc(N2C(=O)/C(=C/c3coc4ccccc4c3=O)N=C2c2ccccc2)cc1`, the IC50 in [1] came out at 11.5 µM; in [2], 1.73 µM. The inhibitory constant (Ki) was 8 µM in experiment [3] and 0.023 µM in [5].

With `CCOC1Oc2ccccc2C(=O)/C1=C/Nc1ccc(S(=O)(=O)Nc2nc(C)cc(C)n2)cc1` (centres undefined), the IC50 in experiment [1] was 45.6 µM; in experiment [2], 36.4 µM. Also, the Ki in experiment [3] is over 10 µM; in experiment [4] it was over 10 µM; in experiment [5], 0.0376 µM.

In the case of `O=C1/C(=C/c2coc3ccccc3c2=O)N=C(c2ccc(Cl)cc2)N1c1ccc(S(=O)(=O)Nc2ccccn2)cc1`, the IC50 in experiment [1] and in experiment [2] was over 100 µM each time.

`Cc1cc(NS(=O)(=O)c2ccc(N3C(=O)/C(=C/c4coc5ccccc5c4=O)N=C3c3ccc(Cl)cc3)cc2)no1`: the half-inhibitory concentration (IC50) in experiment [1] and in [2] was over 100 µM each time.

For the compound `O=C1/C(=C/c2coc3ccccc3c2=O)N=C(c2ccccc2)N1c1ccc(S(=O)(=O)Nc2nccs2)cc1`, the figures for the IC50 in experiment [1] and in [2] were 88.5 µM and 88.4 µM, respectively.

On to `O=c1c(CNc2ccc(S(=O)(=O)Nc3nccs3)cc2)coc2ccccc12`, for which the 50% inhibitory concentration (IC50) in experiment [1] came to 58.6 µM; in [2], 25.6 µM.

`NS(=O)(=O)c1ccc(N2C(=O)/C(=C/c3coc4ccccc4c3=O)N=C2c2ccc(Cl)cc2)cc1`: the values for the IC50 in experiment [1] and in experiment [2] were 24.3 µM and 13.8 µM, respectively. Moreover, the Ki is over 10 µM in [3] and 0.0184 µM in experiment [5].

Regarding `Cc1cc(C)nc(NS(=O)(=O)c2ccc(NCc3coc4ccccc4c3=O)cc2)n1`, the values for the IC50 in experiment [1] and in experiment [2] were 93.6 µM and 55.8 µM, respectively.

One may read the IC50 as the concentration needed to halve the response being measured. For orientation: Ki means a dissociation constant, usually derived from enzyme kinetics or from competition with a known ligand.
